Experimental data from PMC2889198 (Bioconjugate chemistry, 2009).
pKd: −log10 of the molar value.

Legend:
[1] = system: Monomeric Katushka (mKate), C-terminal His6-tag; assay: SPR binding kinetics of tris-NTA chip with His6-mKate; conditions: for kd Instant dissociation rate constant / ka Instant association rate constant: 25 °C, 1:1 binding model; for ka Instant association rate constant: 1~10 nM analyte; for pKd: read-out: KD Equilibrium dissociation constant, 25 °C, 1:1 binding model
How it was run: (§1)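 Streptavidin chip washed with 50 mM NaOH/1 M NaCl and run in HBS-P pH 7.4 at 25 °C. Flow cell 1 is a blank; the others carry biotin-tris-NTA at about 50 RU. Each cycle: 5 mM NiCl2 activation, His6-protein injection (1–10 nM; mKate in 1 nM steps, 7 nM omitted), 0.3 M EDTA strip, 0.25% SDS/0.5 M NaCl rinse. Duplicates, double-referenced, global 1:1 Langmuir fit.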

[2] = system: Tumor necrosis factor alpha-stimulated gene-6 (TSG6), C-terminal His6-tag; assay: SPR binding kinetics of tris-NTA chip with His6-tagged TSG6; conditions: for ka Instant association rate constant / kd Instant dissociation rate constant: 25 °C, 1:1 binding model; for pKd: read-out: KD Equilibrium dissociation constant, 25 °C, 1:1 binding model
How it was run: as §1

[3] = system: His6-tagged peptide […]; assay: SPR binding kinetics of tris-NTA chip with His6-peptide; conditions: for ka Instant association rate constant / kd Instant dissociation rate constant: 25 °C, 1:1 binding model; for pKd: read-out: KD Equilibrium dissociation constant, 25 °C, 1:1 binding model
[4] = system: Androgen receptor N-terminal domain (AR-NTD), C-terminal His6-tag; assay: SPR binding kinetics of tris-NTA chip with His6-tagged AR-NTD; conditions: for kd Instant dissociation rate constant / ka Instant association rate constant: 25 °C, 1:1 binding model; for ka Instant association rate constant: Ni(II)-activated tris-NTA; for pKd: read-out: KD Equilibrium dissociation constant, 25 °C, 1:1 binding model
How it was run: as §1

[5] = target: T1, Yeast cytosine deaminase (yCD), C-terminal His6-tag (Saccharomyces cerevisiae, UniProt Q12178); assay: SPR binding kinetics of tris-NTA chip with His6-tagged yCD; conditions: for kon: read-out: ka Instant association rate constant; for koff: read-out: kd Instant dissociation rate constant
T1 sequence (Q12178 with tags, fused parts or gaps): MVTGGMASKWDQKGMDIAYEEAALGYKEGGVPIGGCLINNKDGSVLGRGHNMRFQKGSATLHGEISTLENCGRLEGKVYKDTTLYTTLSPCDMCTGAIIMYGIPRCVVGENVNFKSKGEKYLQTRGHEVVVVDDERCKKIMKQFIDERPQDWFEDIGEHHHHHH
How it was run: as §1

[6] = target: hexahistidine (His6) tagged proteins; conditions: read-out: equilibrium dissociation constant KD between mono-NTA and His6; cited from earlier work

Compound	kd Instant dissociation rate constant [1]	ka Instant association rate constant [1]	pKd [1]	ka Instant association rate constant [2]	kd Instant dissociation rate constant [2]	pKd [2]	ka Instant association rate constant [3]	kd Instant dissociation rate constant [3]	pKd [3]	kd Instant dissociation rate constant [4]	ka Instant association rate constant [4]	pKd [4]	kon [5]	koff [5]	pKd [6]
O=C(O)CN(CC(=O)O)[C@@H](CCCCNC(=O)CCOCCOCCOCCOCCNC(=O)CN(CC(=O)NCCOCCOCCOCCOCCC(=O)NCCCC[C@@H](C(=O)O)N(CC(=O)O)CC(=O)O)[C@@H](CCCCNC(=O)CCCC[C@@H]1SC[C@@H]2NC(=O)N[C@@H]21)C(=O)NCCOCCOCCOCCOCCC(=O)NCCCC[C@@H](C(=O)O)N(CC(=O)O)CC(=O)O)C(=O)O [Compound 6a]	1.53 10^−3 S^−1	5.38 10^5 M^−1 S^−1	8.55	6.89 10^5 M^−1 S^−1	4.84 10^−3 S^−1	8.15	3.09 10^5 M^−1 S^−1	3.97 10^−3 S^−1	7.89	1.29 10^−3 S^−1	0.94 10^5 M^−1 S^−1	7.86			
O=C(O)CN(CC(=O)O)[C@@H](CCCCNC(=O)CN(CC(=O)NCCCC[C@@H](C(=O)O)N(CC(=O)O)CC(=O)O)[C@@H](CCCCNC(=O)CCCC[C@@H]1SC[C@@H]2NC(=O)N[C@@H]21)C(=O)NCCCC[C@@H](C(=O)O)N(CC(=O)O)CC(=O)O)C(=O)O [Compound 6b]				19.4 10^5 M^−1 S^−1	5.78 10^−3 S^−1	8.52	1.86 10^5 M^−1 S^−1	1.85 10^−3 S^−1	8.00	1.40 10^−3 S^−1	0.81 10^5 M^−1 S^−1	7.76	119000 M⁻¹ s⁻¹	0.00083 s⁻¹	
O=C(O)CN(CC(=O)O)[C@@H](CCCNC(=O)CN(CC(=O)NCCC[C@@H](C(=O)O)N(CC(=O)O)CC(=O)O)[C@@H](CCCCNC(=O)CCCC[C@@H]1SC[C@@H]2NC(=O)N[C@@H]21)C(=O)NCCC[C@@H](C(=O)O)N(CC(=O)O)CC(=O)O)C(=O)O [Compound 6c]	0.43 10^−3 S^−1	10.6 10^5 M^−1 S^−1	9.40	3.92 10^5 M^−1 S^−1	0.008 10^−3 S^−1	10.70	2.19 10^5 M^−1 S^−1	0.72 10^−3 S^−1	8.48	0.27 10^−3 S^−1	1.44 10^5 M^−1 S^−1	8.73	197000 M⁻¹ s⁻¹	0.00059 s⁻¹	
O=C(O)CN(CC(=O)O)CC(=O)O [NTA, Nitrilotriacetic acid]															5.00
